The results in this text go back to the RNAGym collection of RNA variant scans (doi:10.1126/science.aae0568).

Variants at the floor of the assay were thinned out.

First the molecules themselves.
B1: tRNA (parent)
chain: GUUCCGUUGGCGUAAUGGUAACGCGUCUCCCUCCUAAGGAGAAGACUGCGGGUUCGAGUCCCGUACGGAACG

The data set covers variants of B1. The data set is described as follows: yeast fitness relative to wild type (ratio to wild type); higher = fitter; tRNA-Arg(CCU), competitive growth, 37 C, YPD. The method in brief:
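Variants of the tRNA-Arg(CCU) gene were chemically synthesised with a 3% per-site mutation rate across 69 sites and placed at the native genomic locus in Saccharomyces cerevisiae. Six parallel replicates of the pooled strains were competed in YPD at 37°C for 24 hours, and gene amplicons from the start and end populations were read by 100-nucleotide paired-end sequencing. Darwinian fitness relative to wild type was derived from changes in genotype frequencies. Genotypes required ≥ 100 starting reads, and estimates < 0.5 were set to 0.5.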
On to GUUCCGUUGGCGUGAUGGUAACGCGUCUCCCGCCUAAGGAGAAGACUGCGGGUUCGAGUCCCGUACGGAACG [A14G U32G], for which the yeast fitness was 0.597.

Regarding GUUCCGUUGGCGUGAUGGUAACGCGUCACCCUCCUAAGGAGAAGACUGCGGGUUCGAGUCCCGUACGGAACG [A14G U28A], the yeast fitness stood at 0.705.

For the variant GUUCCGUUGGCGUGAUGGUAACGCGUCUCCCUCCUAAGCAGAAGACUGCGAGUUCGAGUCCCGUACGGAACG [A14G G39C G51A], the yeast fitness was at most 0.5.

Take GUUCCGUUGGCGUGAUGGGAACGCGUGUCCCUCAUAAGGAGUAGACUGCGGGUUCGAGUCCCGUACGGAACG [A14G U19G C27G C34A A42U]: the yeast fitness is at most 0.5.

Take GUUCCGUUGGCGUGAUGGUAACGCGUCUCCCUCCUAAGGAGAAGACUGCGGCUUCGAGUCCCGUACGGAACG [A14G G52C]: the yeast fitness was determined as 0.577.

For GUUCCGUUGGCGUGAUGCUAACGCGUCUCCAUCCUAAGGAGAAGACUGCGGGUUCGAGUCCCGUACGGAACG [A14G G18C C31A], the yeast fitness is at most 0.5.

As to GUUCCGUUGGCGUGAAGGUAACGGGUCUCCCUCCUAAGGAGAAGACUGCGAGUUCGAGUCCCGUACGGAACG [A14G U16A C24G G51A], the yeast fitness worked out at 0.511.

With GUUCCGUUGGCGUGAUGGUAACGCGUCUCCCGCCUAAGGAGAAGACUGCGGGUUCGAGUUCUGUACGGAACG [A14G U32G C60U C62U], the yeast fitness stood at 0.539.

For GUUCCGUUGGCGUGAUGGUAACGCGUCUCCCUCCUAAGGAAAACACUGUGGGUUCGAGUCCCGUACGGAACG [A14G G41A G44C C49U], the yeast fitness is at most 0.5.

With GUUCCGUUGGCGUGAUGGAAACGCGUGUCCCUCCUAAGGAGAAAAGUGCGGGUUGGAGUCCCGUAAGGAACG [A14G U19A C27G G44A C46G C55G C66A], the yeast fitness was at most 0.5.

For GUUCCGUUGGCGUGAUGGUAACGCGUCACCCUCCUAAGGAGAAGCCUGCGGGAUCGAGUCCCGUACGGAACG [A14G U28A A45C U53A], the yeast fitness is at most 0.5.

GUUCCGUUGGCGUGAUGGUAACGCCUCUACCUCCUAAGGAGAAGACUGCGGAUUCGAGUCCCGUACGGAACG [A14G G25C C29A G52A]: the yeast fitness was at most 0.5.

Turning to GUUCCGUUGGCGUGAUGGUAACGCGUCUCCCUCCCAAGGAGAAGACUGCGGGUUCGGGUCCCGUACGGAACG [A14G U35C A57G], the yeast fitness was at most 0.5.

As for GUUCCGUUGGCGUGAAGGUAACGCGUCUCCCUACUAAGGAGAAGACUGUGGGUUUGAGUCCCGUACGGAACG [A14G U16A C33A C49U C55U], the yeast fitness was at most 0.5.

Take GUUCCGUUGGCGUGAUGGUAACGCGUCUCCCUCCUAAGGACAAGACUGCGGGUUCGAGUCCCGUACGGAACG [A14G G41C]: the yeast fitness is 0.917.

Consider GUUCCGUUGGCGUGAGGGUAACGGGCCUCCCUCCUAAGGAGAAGACGGCCGGUUCGAGUCCCGUAAGGAACG [A14G U16G C24G U26C U47G G50C C66A], for which the yeast fitness is at most 0.5.

With GUUCCGUUGGCGUGAGGGUAACGGGCCUCCCUCCUAAGGAGAAGACUGCCGGUUCGAGUCCCGUUCGGAACG [A14G U16G C24G U26C G50C A65U], the yeast fitness was at most 0.5.

Turning to GUUCCGUUGGCGUGAUGGUAACGCAUCUCACUCCUAAGGAGAAGACUGCGGGUUCGAGUCCCGUACGGACCG [A14G G25A C30A A70C], the yeast fitness is at most 0.5.

Turning to GUUCCGUUGGCGUGAUGGUAACGCCUCUCCAUCCUAAGGAGAAGACUGCGGGUUCGAGUCCCGUACGGAACG [A14G G25C C31A], the yeast fitness is at most 0.5.

In the case of GUUCCGUUGGCGUGAUGGUAACGCGUCCCCCCUCUAAGGAGAAGACUGCGGGUUCAAGUCCCGUACGGAACG [A14G U28C U32C C33U G56A], the yeast fitness was at most 0.5.

For the variant GUUCCGUUGGCGUGAAGGUAACGCGUCUCCCUCCUAAGGAGAAGACUGCGGGUUCGAGUCCCGUACGGAACG [A14G U16A], the yeast fitness is 0.886.

In the case of GUUCCGUUGGCGUGAUGGUAACGCGUCUCCCUCCUAAGGAGAAGACUGCGGGUUCGAGUCCCGUACUGAACG [A14G G67U], the yeast fitness is 0.776.

Take GUUCCGUUGGCGUGAUGGUAACGCGUCUCCCUCCUAAGAAGAACACUGCGGGUUCGAGUCACCUACGGAACG [A14G G39A G44C C61A G63C]: the yeast fitness was at most 0.5.

Regarding GUUCCGUUGGCGUGAAGGUAACGCGUCUCCCUACUAAGGAGAAGACUGCGGGUUCGAGCCCCGUACGGAACG [A14G U16A C33A U59C], the yeast fitness is at most 0.5.

For GUUCCGUUGGCGUGAUGGUAACACGUCUCCCUCCUAAGGAGAAGACUGCGGGUUCGAGUCCCGUACGGACCG [A14G G23A A70C], the yeast fitness was at most 0.5.

In the case of GUUCCGUUGGCGUGAUGGUAACGCGUCCCCCUCCUAAGGAGAAGACUGCGGGUUCGAGUCCCGUACUGCACG [A14G U28C G67U A69C], the yeast fitness was at most 0.5.

With GUUCCGUUGGCGUGAUGGUAACGCGUCUCCCUCCUAAGGAGAAGACUACGGGUUCGAGUCCCGUAUGGAACG [A14G G48A C66U], the yeast fitness came out at 0.645.

For the variant GUUCCGUUGGCGUGAUGGUAACGCGUCUCCCUCCUAAGGAGAAGACUGCGAGUCCGAGUCCCGUACGGAACG [A14G G51A U54C], the yeast fitness was at most 0.5.

Take GUUCCGUUGGCGUGAUGGUAACGCGUCUCCCUCCUAAGGACAAGACUGCGGGUUAGAGUCCCGUACGGAACG [A14G G41C C55A]: the yeast fitness was at most 0.5.

GUUCCGUUGGCGUGAUGGUAACACGUCUCCCUCCUAAGGAGAAGACCGCGGGUUCGAGUCCCGUACGGAACG [A14G G23A U47C]: the yeast fitness was at most 0.5.

Take GUUCCGUUGGCGUGAUGGCAACGCGUCUCCCUCCUAAGGAGAAGACUGCGGGUUCGAGUCCCGUACGGAACG [A14G U19C]: the yeast fitness was determined as 0.919.

Turning to GUUCCGUUGGCGUGAUGGUAACGCGUCUCCCUCCUAAGGAGAAGACUGCGGGUUCGACUCCCGUACGGAUCG [A14G G58C A70U], the yeast fitness is 0.892.

Consider GUUCCGUUGGCGUGAUGGUAACGCGUCUCCCUCCUAAGGAGAAGACUGCGAGUUCGCGUCCCGUACGGAACG [A14G G51A A57C], for which the yeast fitness turned out to be 0.742.

With GUUCCGUUGGCGUGAUGGUAACGCAUCUCCCUCCUUAGGAGAAGACUGCAGGUUCGAGUCCGGUACGGAACG [A14G G25A A36U G50A C62G], the yeast fitness was at most 0.5.

For GUUCCGUUGGCGUGAUGGAGACGCGUCUCCCUCCUAAGGUGAAGACUGCGGGUUCGAGUCGCGUACGGAACG [A14G U19A A20G A40U C61G], the yeast fitness stood at 0.515.

In the case of GUUCCGUUGGCGUGAUGGCAACGCGUCUCCCUCCUAACGAGAACAAUGCGGGUUCGAGUCCCGUACGGAACG [A14G U19C G38C G44C C46A], the yeast fitness amounted to 0.704.

For GUUCCGUUGGCGUGAUGGUAACGCGAGUCCCUCCUAAGGAGAAGACUGCGGGUUCGAGUCCAGUACGGAACG [A14G U26A C27G C62A], the yeast fitness came to 0.571.
